As a reminder, the IC50 is the concentration at which inhibition is half-maximal. A high value points to lower potency.

For one series, the system named is antisera. Briefly: ic-ELISA of antiserum of the immunized mouse. It is filed as binding, Balb/c mice. As to conditions: phenamacril at 1 μg/mL, mouse used for fusion (titer 80,000).
For series [1] the following is noted: activated sludge; cited from earlier work.
The subject of the next series is antiphenamacril mAb. Kind of series: ic-ELISA for sensitivity and specificity of the mAb. The settings on record: for Cross-reactivity: CR = IC50(analyte)/IC50(structural analogue) x 100%; for IC50: ic-ELISA, standards in 10% methanol-PBS. It is filed as binding, Balb/c mice. In outline: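 Ic-ELISA with purified mAb (ascites, Protein G column). Phenamacril standards at 0–500 ng/mL (500 to 1.95 in twofold steps) in 10% methanol-PBS; 50 μL standard and 50 μL mAb per well. IC50 taken as sensitivity. Cross-reactivity run with four methoxyacrylate analogues: IC50(analyte)/IC50(analogue) × 100%.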
A general note: ELISA stands for enzyme-linked immunosorbent assay.

Series [2] relates to Au@PDA-mAb probe. Briefly: dr-ICGA on wheat flour samples. It is filed as binding. As to conditions: n = 5. The procedure, abridged: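 Phenamacril-free flour (5 g, confirmed by LC-MS/MS) in 10 mL ultrapure water, vortexed 2 min, spiked with standard to 0.0125–0.20 mg/kg; water-only blank at 0 mg/kg. Residue redissolved in 1 mL 10% methanol-PBS, then diluted 10-fold. 100 μL applied to the strip. Read by eye as −, ± or +, with cut-offs <0.05, 0.05–0.1 and >0.1 mg/kg.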

The subject of series [3] is Au@PDA-mAb probe. Kind of series: dual-readout immunochromatographic strip. It is filed as binding. The procedure, abridged: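 Standards and analogues at 0.63–20 ng/mL in PBS with 10% methanol were applied to the strip sample pad (100 μL). Au@PDA-mAb probe sat on the conjugate pad. T line held phenamacril-OVA plus QDs-OVA; C line held anti-mouse IgG. Colour read by eye as T-line red loss against the C line. Fluorescence read as green T-line intensity under UV.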

For series [4] the following is noted: Jiangxi red soil; cited from earlier work.

In the case of `CCOC(=O)C(C#N)=C(N)c1ccccc1` [Phenamacril, 2-cyano-3-amino-3-phenylacrylic acetate], in the series with antisera, the inhibition rate result is given as “approximately 70.8%”. In addition, in series [1], the degradation result is given as “degrades slowly”. The same molecule gave a Cross-reactivity in the series on antiphenamacril mAb of 100%. This molecule also returned an IC50 in the series on antiphenamacril mAb of 17.46 ng/mL. For the same molecule, the “dr-ICGA visual result (dilute 10 times)” value in the series on Au@PDA-mAb probe [2] (wheat flour spiked 0.0125 mg/kg) is “−, −, −, −, −,”; in the series with Au@PDA-mAb probe [2] (wheat flour spiked 0.025 mg/kg), “−, ± , −, ± , −,”; with Au@PDA-mAb probe [2] (wheat flour spiked 0.05 mg/kg), “±, ± , ± , ± , ± ,”; in the series with Au@PDA-mAb probe [2] (wheat flour spiked 0.1 mg/kg) it was “±, + , + , + , + ,”; with Au@PDA-mAb probe [2] (wheat flour spiked 0.2 mg/kg), “+, + , + , + , + ,”. In addition, the “reaction on the T line of the dual-readout strip” value in the series on Au@PDA-mAb probe [3] (20 ng/mL loaded, visual and UV readout) was “strong positive reaction on the T line”. Moreover, the “limit of detection (cutoff value)” value in the series with Au@PDA-mAb probe [3] (dr-ICGA, colorimetric and fluorescent readout, within 10 min) was determined as 5 ng/mL. Also, the mobility in soil entry in series [4] is recorded as “moderately mobile”.
Consider `CO/C=C(/C(=O)OC)c1ccccc1Oc1cc(Oc2ccccc2C#N)ncn1` [Azoxystrobin], for which, in the series with antiphenamacril mAb, the Cross-reactivity is reported as <0.35% and the IC50 is recorded as >5,000 ng/mL. In addition, the Cross-reactivity with antiphenamacril mAb (listed as azoxystrobin) was < 0.35%.
As for `COC(=O)N(OC)c1ccccc1COc1ccn(-c2ccc(Cl)cc2)n1` [Pyraclostrobin], in the series on antiphenamacril mAb, the Cross-reactivity is <0.35% and the half-inhibitory concentration (IC50) is >5,000 ng/mL. The Cross-reactivity with antiphenamacril mAb (listed as pyraclostrobin) is < 0.35%.
Take `COc1c(F)c(F)c(C(=O)NCc2ncc(C(F)(F)F)cc2Cl)c(F)c1F` [Fluopimomide]: the results for the Cross-reactivity in the series with antiphenamacril mAb and with antiphenamacril mAb (listed as fluopimomide) were <0.35% and < 0.35%, respectively. Moreover, the IC50 with antiphenamacril mAb is reported as >5,000 ng/mL.
For the molecule `CO/C=C(/C(=O)OC)c1ccccc1COc1cccc(C(F)(F)F)n1` [Picoxystrobin], the Cross-reactivity is recorded as <0.35% with antiphenamacril mAb and < 0.35% in the series on antiphenamacril mAb (listed as picoxystrobin). Moreover, the IC50 in the series on antiphenamacril mAb was >5,000 ng/mL.

Source of the values: article PMC11838921 (Journal of agricultural and food chemistry, 2024).
